This note sets out measurements from ChEMBL document CHEMBL3751707, “Silicon Incorporated Morpholine Antifungals: Design, Synthesis, and Biological Evaluation” (ACS Med Chem Lett, 2015).

SMILES strings stand for the structures. Values after ≈ are worked out from the molar mass of the structure shown.

The test system of series [1] is Candida tropicalis. The series can be described thus: Antifungal activity against Candida tropicalis ATCC 750 after 72 hrs by broth microdilution method. In kind it is functional. As to conditions: ATCC 750, 72 h. In a few lines:
(§1)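 CLSI broth microdilution against yeasts (M27-A3) and filamentous fungi (M38-A2). Read-outs: IC50 (concentration giving 50% growth inhibition), MIC, and MFC (minimum fungicidal concentration), all in μg/mL. Assay done twice in triplicate.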

Series [2] has as its system Nakaseomyces glabratus. As to the kind of experiment: Antifungal activity against Candida glabrata NCYC 388 after 72 hrs by broth microdilution method. In kind it is functional. As to conditions: NCYC 388, 72 h. The method in brief: as §1
On the technique in general: In broth dilution the organism is exposed to a series of concentrations in liquid medium.

A short description of series [3]: Toxicity in human RBC assessed as hemolysis upto 128 ug/ml. In kind it is cell-based. As to conditions: erythrocyte.
A further series has as its system HEK293. The series can be described thus: Cytotoxicity against HEK293 cells after 24 hrs by MTT assay. As to conditions: Homo sapiens, HEK293, 24 h. In kind it is cell-based. In general terms: Formazan colour is commonly taken as a measure of viable cells.
Series [4] is described as follows: Toxicity in human RBC assessed as partial hemolysis at 256 ug/ml. To be noted: erythrocyte. Format: cell-based.
Series [5] relates to Nakaseomyces glabratus. The series can be described thus: Antifungal activity against Candida glabrata NCYC 388 after 24 to 36 hrs by broth microdilution method. In kind it is functional, organism-based. The method in brief:
as §1

For series [6], the system named is Cryptococcus neoformans. The series can be described thus: Antifungal activity against Cryptococcus neoformans ATCC 34664 after 72 hrs by broth microdilution method. Format: functional. To be noted: ATCC 34664, 72 h. In a few lines: as §1
Series [7] deals with Cryptococcus neoformans. The series can be described thus: Antifungal activity against Cryptococcus neoformans ATCC 34664 after 24 to 36 hrs by broth microdilution method. Format: functional, organism-based. In a few lines: as §1
The test system of series [8] is Candida albicans. As to the kind of experiment: Antifungal activity against Candida albicans ATCC 24433 after 72 hrs by broth microdilution method. To be noted: ATCC 24433, 72 h. In kind it is functional. The method in brief: as §1
For series [9], the system named is Candida albicans. As to the kind of experiment: Antifungal activity against Candida albicans ATCC 10231 after 24 to 36 hrs by broth microdilution method. In kind it is functional, organism-based. The method in brief: as §1
The subject of series [10] is Aspergillus niger. As to the kind of experiment: Antifungal activity against Aspergillus niger ATCC 10578 after 72 hrs by broth microdilution method. Format: functional. As to conditions: ATCC 10578, 72 h. In a few lines: as §1
Series [11] relates to Candida albicans. The series can be described thus: Antifungal activity against Candida albicans ATCC 10231 after 72 hrs by broth microdilution method. Format: functional. As to conditions: ATCC 10231, 72 h. In a few lines: as §1
For series [12], the system named is Candida albicans. The series can be described thus: Antifungal activity against Candida albicans ATCC 24433 after 24 to 36 hrs by broth microdilution method. In kind it is functional, organism-based. The method in brief: as §1
The test system of series [13] is Aspergillus niger. The series can be described thus: Antifungal activity against Aspergillus niger ATCC 10578 after 48 hrs by broth microdilution method. In kind it is functional, organism-based. As to conditions: ATCC 10578, 48 h. The method in brief:
as §1

Series [14] concerns Candida tropicalis. As to the kind of experiment: Antifungal activity against Candida tropicalis ATCC 750 after 24 to 36 hrs by broth microdilution method. In kind it is functional, organism-based. In a few lines:
as §1

By MFC is commonly meant the lowest tested concentration that kills the fungus rather than only halting it. A high value points to less potent killing. As usually defined, the IC50 is the concentration needed to halve the response being measured. For orientation: MIC means the smallest concentration in the dilution series that meets the test's criterion for growth inhibition. Take `CNC1CCN(CC(C)Cc2ccc([Si](C)(C)C)cc2)CC1` (stereo unspecified): the MFC against Candida tropicalis [1] was determined as 16 µg/mL (≈ 50.2 µM); with Nakaseomyces glabratus [2] it was 4 µg/mL (≈ 12.6 µM); against Cryptococcus neoformans [6], 8 µg/mL (≈ 25.1 µM); in the series on Candida albicans [8], 8 µg/mL (≈ 25.1 µM); against Aspergillus niger [10] it was 64 µg/mL (≈ 201 µM); in the series on Candida albicans [11], 2 µg/mL (≈ 6.28 µM). The Activity result in series [3] is “Non-toxic”; in [4], “Toxic”. Further, the IC50 with HEK293 worked out at 9.81 µg/mL (≈ 30.8 µM); in the series on Nakaseomyces glabratus [5], 1.63 µg/mL (≈ 5.12 µM); in the series with Cryptococcus neoformans [7] it was 3.77 µg/mL (≈ 11.8 µM); in the series with Candida albicans [9] it was 1 µg/mL (≈ 3.14 µM); with Candida albicans [12], 1.55 µg/mL (≈ 4.87 µM); in the series on Aspergillus niger [13], 1.25 µg/mL (≈ 3.92 µM). In the series with Candida tropicalis [14], this compound came in with an IC50 of 5.87 µg/mL (≈ 18.4 µM). The minimum inhibitory concentration (MIC) with Nakaseomyces glabratus [5] is 2 µg/mL (≈ 6.28 µM); against Cryptococcus neoformans [7], 8 µg/mL (≈ 25.1 µM); against Candida albicans [9] it was 2 µg/mL (≈ 6.28 µM); with Candida albicans [12], 4 µg/mL (≈ 12.6 µM); in the series with Aspergillus niger [13], 2 µg/mL (≈ 6.28 µM); with Candida tropicalis [14], 16 µg/mL (≈ 50.2 µM).
